Experimental data published in ChEMBL document CHEMBL5055635, “High-Throughput Crystallography Reveals Boron-Containing Inhibitors of a Penicillin-Binding Protein with Di- and Tricovalent Binding Modes” (J Med Chem, 2021).
Activity calls are given as the source filed them. The calls are words filed in the database; no cut-off is given here.

Tests used:
[1] = test system: Haemophilus influenzae; experiment: Antimicrobial activity against Haemophilus influenzae ATCC 49766 assessed as bacterial growth inhibition incubated for 18 hrs by CLSI protocol based broth microdilution method; format: functional
[2] = test system: Escherichia coli; experiment: Antimicrobial activity against Escherichia coli […] assessed as bacterial growth inhibition incubated for 18 hrs by CLSI protocol based broth microdilution method; format: functional
[3] = test system: Pseudomonas aeruginosa; experiment: Antimicrobial activity against Pseudomonas aeruginosa PAO1 assessed as bacterial growth inhibition incubated for 18 hrs by CLSI protocol based broth microdilution method; format: functional
[4] = test system: Pseudomonas aeruginosa; experiment: Antimicrobial activity against permeabilized Pseudomonas aeruginosa assessed as bacterial growth inhibition incubated for 18 hrs by CLSI protocol based broth microdilution method; format: functional; conditions: dose 150 µM
[5] = test system: Pseudomonas aeruginosa; experiment: Reversible inhibition of Pseudomonas aeruginosa PBP3 using nitrocefin as substrate assessed as increase in irreversibly bound ceftazidime IC50 by two-fold dilution assay; conditions: dose 150.0 µM
[6] = test system: Haemophilus influenzae; experiment: Inhibition of Haemophilus influenzae PBP3 assessed as residual activity at 1 mM preincubated for 1 hr followed by substrate addition measured after 30 mins by fluorescence anisotropy assay relative to control
In short: (§1)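 Purified PBP (60 nM) preincubated with compound for 1 h at 30 °C in 100 mM sodium phosphate pH 7 with 0.01% Triton. BOCILLIN FL (30 nM) was then added, and fluorescence anisotropy was read after 30 min. Residual activity is the percentage of the uninhibited control. Run in triplicate.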

[7] = test system: Acinetobacter baumannii; experiment: Inhibition of Acinetobacter baumannii PBP3 assessed as residual activity at 1 mM preincubated for 1 hr followed by substrate addition measured after 30 mins by fluorescence anisotropy assay relative to control; in short: as §1
[8] = test system: Escherichia coli; experiment: Inhibition of Escherichia coli PBP3 assessed as residual activity at 1 mM preincubated for 1 hr followed by substrate addition measured after 30 mins by fluorescence anisotropy assay relative to control; in short: as §1
[9] = test system: Neisseria gonorrhoeae; experiment: Inhibition of Neisseria gonorrhoeae PBP2 assessed as residual activity at 1 mM preincubated for 1 hr followed by substrate addition measured after 30 mins by fluorescence anisotropy assay relative to control; in short: as §1
[10] = test system: Acinetobacter baumannii; experiment: Antimicrobial activity against Acinetobacter baumannii ATCC 19606 assessed as bacterial growth inhibition incubated for 18 hrs by CLSI protocol based broth microdilution method; format: functional; conditions: ATCC 19606 = CIP 70.34 = JCM 6841
[11] = test system: Neisseria gonorrhoeae; experiment: Antimicrobial activity against Neisseria gonorrhoeae ATCC 49226 assessed as bacterial growth inhibition incubated for 18 hrs by CLSI protocol based broth microdilution method; format: functional
[12] = test system: Pseudomonas aeruginosa; experiment: Inhibition of Pseudomonas aeruginosa PBP3 at 1 mM using bocillin FL as a fluorogenic substrate preincubated for 0 to 60 mins followed by substrate addition measured after 30 mins by fluorescence anisotropy assay; conditions: time 0-60 min
In short: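 PaPBP3 preincubated with compound for 0, 30 or 60 min before BOCILLIN FL was added to start the reaction. Otherwise the standard FA competition format: 60 nM protein, 30 nM BOCILLIN FL, pH 7 sodium phosphate with 0.01% Triton, 30 °C.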

[13] = test system: Escherichia coli; experiment: Synergistic antimicrobial activity against Escherichia coli […] assessed as bacterial growth inhibition in presence of piperacillin incubated for 18 hrs by checkerboard titration method; format: functional, organism-based
[14] = test system: Pseudomonas aeruginosa; experiment: Synergistic antimicrobial activity against Pseudomonas aeruginosa PAO1 assessed as bacterial growth inhibition in presence of piperacillin incubated for 18 hrs by checkerboard titration method; format: functional, organism-based
[15] = test system: Pseudomonas aeruginosa; experiment: Inhibition of Pseudomonas aeruginosa PBP3 using bocillin FL as a fluorogenic substrate assessed as residual activity at 1 mM preincubated for 1 hr followed by substrate addition measured after 30 mins by fluorescence anisotropy assay relative to control; in short: as §1
[16] = test system: Pseudomonas aeruginosa; experiment: Inhibition of Pseudomonas aeruginosa PBP3 using bocillin FL as a fluorogenic substrate assessed as residual activity at 100 uM preincubated for 1 hr followed by substrate addition measured after 30 mins by fluorescence anisotropy assay relative to control; in short: as §1
[17] = test system: Pseudomonas aeruginosa; experiment: Inhibition of Pseudomonas aeruginosa PBP3 using (2-((benzoyl-D-alanyl)thio)acetic acid) as a substrate assessed as residual activity by measuring substrate turnover at 100 uM incubated for 1 hr followed by substrate addition by absorbance based assay relative to control
In short: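 PaPBP3 (400 nM; 200 nM final) incubated with compound for 1 h at 30 °C in 100 mM sodium phosphate pH 7 with 0.01% Triton. S2d and DTNB (1 mM each, final) were then added, and A412 was followed at 30 °C. Initial rates were corrected for non-enzymatic hydrolysis, measured with 1 mM aztreonam. Residual activity is the percentage of the untreated control. Three technical replicates, standard error.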

| SMILES | MIC [2] | MIC [3] | MIC [4] | Activity [15] | also measured |
| --- | --- | --- | --- | --- | --- |
| NC(=O)[C@H](NC(=O)c1ccc2c(c1)B(O)OC2CC(=O)O)c1ccccc1 (stereo partly specified) | > 64 µg/mL | > 64 µg/mL | > 64 µg/mL | – | MIC [1]: > 64 µg/mL; inhibition [5]: inactive; Activity [6]: 32%; Activity [7]: 73%; Activity [8]: > 90%; Activity [9]: > 90%; MIC [10]: > 64 µg/mL; MIC [11]: > 64 µg/mL; inhibition [12]: inactive; Activity [13]: inactive; Activity [14]: inactive |
| CN1CCN(C(=O)[C@@H](Cc2ccccc2)NC(=O)c2ccc3c(c2)B(O)OC3)CC1=O | – | – | – | > 90% | – |
| O=C(c1ccc2c(c1)B(O)OC2)N(Cc1ccccc1)Cc1ccccc1 | > 64 µg/mL | > 64 µg/mL | > 64 µg/mL | – | Activity [16]: 87% |
| O=C(O)C[C@@H]1OB(O)c2ccc(OCc3ccccc3)cc21 | – | – | – | 20% | – |
| OB(O)c1cccc(-c2nnn[nH]2)c1 | – | – | – | 82% | – |

The next lines start with results.

| MIC [2] | MIC [3] | MIC [4] | Activity [15] | SMILES | also measured |
| --- | --- | --- | --- | --- | --- |
| – | – | – | > 90% | CN1CCN(C(=O)CNC(=O)c2ccc3c(c2)B(O)OC3)CC1=O | – |
| > 64 µg/mL | > 64 µg/mL | > 64 µg/mL | – | COC(=O)[C@H](NC(=O)c1ccc2c(c1)B(O)OC2)c1ccccc1 | Activity [16]: > 90%; Activity [17]: > 90% |
| – | – | – | > 90% | O=C1CN(C(=O)CNC(=O)c2ccc3c(c2)B(O)OC3)CCN1 | – |
| > 64 µg/mL | > 64 µg/mL | > 64 µg/mL | – | CN1CCN(C(=O)CNC(=O)c2ccc3c(c2)B(O)OC3CC(=O)O)CC1=O (stereo unspecified) | – |
